The source of these data is article PMC3475189 (Environmental science & technology, 2012).

Data set [1] is described as follows: Tissue levels of PCB 95 and OH-PCB metabolites by GC-ECD. It is filed as in vivo, female C57Bl/6 mice. As to conditions: for levels in adipose and brain samples: detection limits 11 to 16 ng/g tissue; for concentration at 24 h: female, C57Bl/6, mouse, brain.
For data set [2] the following is noted: cited from earlier work.
Data set [3] can be described thus: Enantiomeric fractions in tissues by enantioselective GC. It is filed as in vivo, female C57Bl/6 mice. Put shortly: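 Extracts of blood, brain, liver and adipose came from mice given 0.1, 1.0 or 6.0 mg/kg/day orally in peanut butter for 39 days and sacrificed 24 h after the last dose. Enantioselective GC-ECD used Chirasil Dex, BGB-172 or ChiralDex B-DM columns: 35 to 140 °C held 420 min, then 200 °C; injector and detector 250 °C; helium 3 mL/min. EF = A1/(A1+A2), E1 being the first-eluting atropisomer; mean ± SD.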

For the next data set, the system named is CYP3A11 mRNA. Briefly: Hepatic CYP3A11 mRNA level by qPCR. Format: in vivo, female C57Bl/6 mice. As to conditions: liver, high dose 6 mg/kg b.w./day, 39 days oral.
Data set [4] relates to P450 mRNA (CYP1A2, CYP3A11, CYP2B10, CYP2S1). Briefly: Brain P450 mRNA levels by qPCR. It is filed as in vivo, female C57Bl/6 mice. As to conditions: 39 days oral. In general terms: Quantitative PCR measures a nucleic acid by following its amplification.
Another data set has as its system CYP1A2 mRNA. Briefly: Hepatic CYP1A2 mRNA level by qPCR. Format: in vivo, female C57Bl/6 mice. As to conditions: liver, 39 days oral.
Another data set in a line: General toxicity. To be noted: 0.1, 1 or 6 mg/kg b.w./day oral for 39 days, any dose level. Format: in vivo, female C57Bl/6 mice. In short, it runs like this:
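Seven-week-old female C57Bl/6 mice, housed singly on a 12 h reverse light cycle, were acclimated 7 days. They then took the test compound in peanut butter daily at 0.1, 1.0 or 6.0 mg/kg/day for 39 days, with the amount adjusted to daily body weight; vehicle controls received peanut butter only. Body weights were recorded daily and analysed by two-way repeated measures ANOVA.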

A further data set concerns CYP2S1 mRNA. Briefly: Hepatic CYP2S1 mRNA level by qPCR. Format: in vivo, female C57Bl/6 mice. As to conditions: liver, all doses, 39 days oral.
The subject of a further data set is CYP2B10 mRNA. The data set can be described thus: Hepatic CYP2B10 mRNA level by qPCR. It is filed as in vivo, female C57Bl/6 mice. As to conditions: liver, low dose 0.1 mg/kg b.w./day, 39 days oral.

Take `COc1c(Cl)cc(Cl)c(-c2cc(Cl)ccc2Cl)c1Cl` [3-103, 3 Methoxy 2,2′,4,5′,6-pentachlorobiphenyl]: the “levels in adipose and brain samples” value in [1] is given as “below their respective detection limits”.

As to `COc1c(Cl)c(Cl)c(-c2cc(Cl)ccc2Cl)c(Cl)c1OC` [4,5-95, 4,5-dimethoxy-2,2′,3,5′,6-pentachlorobiphenyl], in data set [1], the “levels in adipose and brain samples” value was “below their respective detection limits”.

On to `Oc1cc(Cl)c(-c2cc(Cl)ccc2Cl)c(Cl)c1Cl` [4-95, 2,2′,3,5′,6-pentachlorobiphenyl-4-ol], for which the “levels in adipose and brain samples” value in data set [1] was “below their respective detection limits”. In addition, in data set [1] (liver, low dose treatment group), the level in liver entry is recorded as “below the detection limit”.

In the case of `Oc1c(Cl)cc(-c2ccc(Cl)c(Cl)c2)c(Cl)c1Cl` [4-107, 2,3,3′,4′,5-pentachlorobiphenyl-4-ol], in [2] (fetal brain after oral administration of 4-107 to pregnant Wistar rats), the “level in fetal brains” value is listed as ~ 1 μg/g tissue. In [2] (post-weanling rats), the “level in post-weanling rats” value is listed as “below detection”.

`Oc1cc(Cl)c(Cl)c(-c2cc(Cl)ccc2Cl)c1Cl` [5-95, 2,2′,3,5′,6-pentachlorobiphenyl-5-ol]: the “levels in adipose and brain samples” value in [1] is given as “below their respective detection limits”. In data set [3] (liver, high dose treatment group), the enriched atropisomer entry is given as “E1-5-95 was enriched”. Also, the enantiomeric enrichment result in data set [3] (liver, medium dose treatment group) was “no consistent enantiomeric enrichment”.

As to `Clc1ccc(Cl)c(-c2c(Cl)ccc(Cl)c2Cl)c1` [PCB 95, 2,2′,3,5′,6-pentachlorobiphenyl], in the data set on CYP3A11 mRNA, the “hepatic CYP3A11 levels compared to control” value is “no change”. Further, the “brain P450 mRNA levels” value in [4] is recorded as “not affected”. The “CYP1A2 transcript levels relative to control” value in the data set on CYP1A2 mRNA (high dose 6 mg/kg b.w./day) is on record as “not changed”. For the same molecule, the “induction of CYP1A2 mRNA compared to control” value in the data set with CYP1A2 mRNA (low dose 0.1 mg/kg b.w./day) was 1.9 fold. Moreover, the concentration at 24 h in data set [1] (oral, 6 mg/kg/day) was 360 ng/g; in [1] (po), 37 to 360 ng/g. For the same molecule, the “increase in adipose levels of PCB 95” value in data set [1] (low to medium dose (10-fold increase in dose)) came out at 10 fold. The “effect on final body weight, growth rate or other signs of general toxicity” value in the data set “General toxicity” is listed as “no effect”. Further, the “hepatic CYP2S1 mRNA levels” value with CYP2S1 mRNA is listed as “not affected”. In addition, in the data set on CYP2B10 mRNA, the “CYP2B10 mRNA levels compared to control” value is reported as “no change”. In data set [3] (adipose, EF = A1/(A1+A2)), the “average EF value across treatment groups” value was “≈ 0.19”. In data set [3] (blood, brain, liver and adipose, all three treatment groups), the enriched atropisomer result is reported as “E2-PCB 95 was enriched”. Also, the “average EF across treatment groups” value in [3] (liver and blood, EF = A1/(A1+A2)) is “approximately 0.10”.
